Here are results for 5 compounds from ChEMBL document CHEMBL2176939, “Rapid discovery of highly potent and selective inhibitors of histone deacetylase 8 using click chemistry to generate candidate libraries” (J Med Chem, 2012).

Each structure is given as a SMILES string. Calls of active or inactive are those of the source. No cut-off for these calls is given here.

Data set [1] addresses Histone deacetylase 1 (Homo sapiens, UniProt Q13547). The data set can be described thus: Inhibition of HDAC1 by fluorometric assay.
Data set [2] addresses Histone deacetylase 2 (Homo sapiens, UniProt Q92769). The data set can be described thus: Inhibition of HDAC2 by fluorometric assay.
Data set [3] addresses T1, Histone deacetylase 8 (Homo sapiens, UniProt Q9BY41).
T1 sequence (Q9BY41 whole entry): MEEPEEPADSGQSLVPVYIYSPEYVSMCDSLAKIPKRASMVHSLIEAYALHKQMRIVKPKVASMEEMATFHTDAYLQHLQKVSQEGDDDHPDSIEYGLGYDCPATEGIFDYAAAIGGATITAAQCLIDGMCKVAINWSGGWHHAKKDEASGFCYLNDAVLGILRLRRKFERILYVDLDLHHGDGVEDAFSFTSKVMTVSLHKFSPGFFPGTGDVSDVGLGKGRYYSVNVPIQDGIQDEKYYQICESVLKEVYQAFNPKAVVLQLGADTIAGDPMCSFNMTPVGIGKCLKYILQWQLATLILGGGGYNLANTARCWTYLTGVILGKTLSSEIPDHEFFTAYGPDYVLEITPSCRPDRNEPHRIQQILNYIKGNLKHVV
The data set can be described thus: Inhibition of HDAC8 by fluorometric assay.

For data set [4], the target named is Histone deacetylase (Homo sapiens) (UniProt Q13547+O15379+Q9UBN7+Q92769+Q9UQL6+Q8WUI4+Q9BY41+Q96DB2+P56524+Q9UKV0+Q969S8). Kind of data set: Inhibition of HDAC in human HeLa cells nuclear extracts at 3 uM by fluorometric assay. Type of data set: cell-free. An outline of the steps: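 Total HDAC activity of HeLa nuclear extract was measured with a commercial fluorometric deacetylase kit, following the supplier's protocol. Compounds were screened at 3 μM, including crude click-reaction triazoles diluted without purification. Fluorescence was read at ex 360 / em 460 nm, and % inhibition was calculated relative to uninhibited control wells.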

The target in data set [5] is Histone deacetylase. Kind of data set: Inhibition of HDAC in human HeLa cells nuclear extracts by fluorometric assay. Type of data set: cell-based.
Data set [6] deals with T2, Protein deacetylase HDAC6 (Homo sapiens, UniProt Q9UBN7).
T2 sequence (Q9UBN7 whole entry): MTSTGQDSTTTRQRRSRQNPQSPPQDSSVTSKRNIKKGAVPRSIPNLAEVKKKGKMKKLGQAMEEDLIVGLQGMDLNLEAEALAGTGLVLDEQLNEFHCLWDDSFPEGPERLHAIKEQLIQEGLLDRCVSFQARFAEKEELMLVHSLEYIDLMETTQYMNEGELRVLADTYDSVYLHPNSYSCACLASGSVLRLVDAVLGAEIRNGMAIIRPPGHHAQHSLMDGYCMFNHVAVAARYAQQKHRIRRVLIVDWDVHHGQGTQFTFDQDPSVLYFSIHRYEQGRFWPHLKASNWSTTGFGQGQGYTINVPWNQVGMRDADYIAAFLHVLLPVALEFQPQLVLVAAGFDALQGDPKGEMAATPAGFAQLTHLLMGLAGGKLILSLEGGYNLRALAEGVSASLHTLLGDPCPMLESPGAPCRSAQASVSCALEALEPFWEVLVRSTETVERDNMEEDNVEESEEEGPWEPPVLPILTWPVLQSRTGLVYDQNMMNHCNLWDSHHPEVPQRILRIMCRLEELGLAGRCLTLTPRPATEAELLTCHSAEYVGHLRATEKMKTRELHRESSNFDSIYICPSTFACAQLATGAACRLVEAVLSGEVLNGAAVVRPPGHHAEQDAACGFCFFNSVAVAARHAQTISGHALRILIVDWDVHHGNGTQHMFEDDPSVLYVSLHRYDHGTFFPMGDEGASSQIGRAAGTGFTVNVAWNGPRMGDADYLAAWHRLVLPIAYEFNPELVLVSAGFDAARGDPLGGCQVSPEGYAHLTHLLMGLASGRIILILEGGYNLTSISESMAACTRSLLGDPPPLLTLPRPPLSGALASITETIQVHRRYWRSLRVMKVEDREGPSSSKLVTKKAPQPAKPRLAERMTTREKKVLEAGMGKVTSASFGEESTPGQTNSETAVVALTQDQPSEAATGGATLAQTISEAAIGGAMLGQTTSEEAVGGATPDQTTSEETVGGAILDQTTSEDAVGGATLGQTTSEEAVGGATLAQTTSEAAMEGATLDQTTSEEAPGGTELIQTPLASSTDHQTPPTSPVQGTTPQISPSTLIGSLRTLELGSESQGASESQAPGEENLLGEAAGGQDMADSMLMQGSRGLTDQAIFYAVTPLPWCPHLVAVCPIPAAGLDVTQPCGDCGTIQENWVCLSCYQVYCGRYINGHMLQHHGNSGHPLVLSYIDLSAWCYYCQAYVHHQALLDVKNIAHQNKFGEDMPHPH
Kind of data set: Inhibition of HDAC6 by fluorometric assay.

Data set [7] addresses Histone deacetylase 4 (Homo sapiens, UniProt P56524). Kind of data set: Inhibition of HDAC4 by fluorometric assay.
Data set [8] has as its system HH. Kind of data set: Growth inhibition of human HH cells incubated for 72 hrs by MTS assay. Type of data set: functional. An outline of the steps:
(§1)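 Cells plated at 2 × 10⁵ cells/well in culture medium and exposed to inhibitor for 72 h at 37 °C under 5% CO₂. MTS was then added for 2 h, with absorbance read at 490 nm against a 650 nm reference. Wells were also read at compound addition (T₀). % growth = 100[(T − T₀)/(C − T₀)], or […]. GI₅₀ is where % growth = 50.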
(In general: Tetrazolium assays rely on reduction of a dye to a coloured formazan, in cell work by metabolically active cells.)

In data set [9] the test system is MT4. The data set can be described thus: Growth inhibition of human MT4 cells incubated for 72 hrs by MTS assay. As to conditions: MT4, 72 h. It counts as functional. The essentials: as §1
In data set [10] the test system is Jurkat. Kind of data set: Growth inhibition of human Jurkat cells incubated for 72 hrs by MTS assay. It counts as functional. The essentials: as §1
Data set [11] concerns MT2. Kind of data set: Growth inhibition of human MT2 cells incubated for 72 hrs by MTS assay. It counts as functional. Conditions: MT2, 72 h. The essentials: as §1
The nature of data set [12]: Growth inhibition of human PBMC PB-O cells incubated for 72 hrs by MTS assay. Type of data set: cell-based. An outline of the steps: as §1
The test system of data set [13] is NB1. The data set can be described thus: Growth inhibition of human NB-1 cells incubated for 72 hrs by MTS assay. Type of data set: functional. Conditions: NB1, 72 h. An outline of the steps: as §1
The nature of data set [14]: Growth inhibition of human PBMC PB-N cells incubated for 72 hrs by MTS assay. It counts as cell-based. The essentials: as §1
Data set [15] can be described thus: Growth inhibition of human LAN1 cells incubated for 72 hrs by MTS assay. Type of data set: functional. Conditions: LAN1, 72 h. An outline of the steps: as §1

Chain of Histone deacetylase 2 (Q92769 whole entry): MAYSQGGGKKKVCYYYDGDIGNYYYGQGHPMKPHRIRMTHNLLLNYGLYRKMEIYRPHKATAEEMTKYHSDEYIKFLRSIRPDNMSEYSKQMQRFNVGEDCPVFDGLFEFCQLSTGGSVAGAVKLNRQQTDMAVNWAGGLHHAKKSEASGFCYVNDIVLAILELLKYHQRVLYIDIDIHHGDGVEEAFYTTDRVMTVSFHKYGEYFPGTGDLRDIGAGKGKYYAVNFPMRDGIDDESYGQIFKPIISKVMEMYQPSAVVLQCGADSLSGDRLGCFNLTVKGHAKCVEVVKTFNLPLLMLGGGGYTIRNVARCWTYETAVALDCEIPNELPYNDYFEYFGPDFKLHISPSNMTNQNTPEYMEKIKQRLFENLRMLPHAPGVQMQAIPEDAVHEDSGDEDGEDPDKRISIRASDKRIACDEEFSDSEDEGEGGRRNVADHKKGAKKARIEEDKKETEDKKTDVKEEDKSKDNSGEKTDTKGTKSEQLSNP
Chain of Histone deacetylase 1 (Q13547 whole entry): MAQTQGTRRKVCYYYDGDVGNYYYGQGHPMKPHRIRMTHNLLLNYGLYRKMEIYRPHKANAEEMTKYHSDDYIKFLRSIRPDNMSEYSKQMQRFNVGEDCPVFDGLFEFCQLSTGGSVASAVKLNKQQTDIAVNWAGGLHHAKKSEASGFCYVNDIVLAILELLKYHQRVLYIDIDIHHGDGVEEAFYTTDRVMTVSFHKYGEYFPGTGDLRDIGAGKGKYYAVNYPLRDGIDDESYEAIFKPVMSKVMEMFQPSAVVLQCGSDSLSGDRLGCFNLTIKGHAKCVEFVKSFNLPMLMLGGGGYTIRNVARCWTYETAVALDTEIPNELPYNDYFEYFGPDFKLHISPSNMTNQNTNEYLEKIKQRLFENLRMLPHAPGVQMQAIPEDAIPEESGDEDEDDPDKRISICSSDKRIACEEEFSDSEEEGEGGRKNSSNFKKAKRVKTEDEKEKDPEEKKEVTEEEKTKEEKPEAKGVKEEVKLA
Chain of Histone deacetylase 4 (P56524 whole entry): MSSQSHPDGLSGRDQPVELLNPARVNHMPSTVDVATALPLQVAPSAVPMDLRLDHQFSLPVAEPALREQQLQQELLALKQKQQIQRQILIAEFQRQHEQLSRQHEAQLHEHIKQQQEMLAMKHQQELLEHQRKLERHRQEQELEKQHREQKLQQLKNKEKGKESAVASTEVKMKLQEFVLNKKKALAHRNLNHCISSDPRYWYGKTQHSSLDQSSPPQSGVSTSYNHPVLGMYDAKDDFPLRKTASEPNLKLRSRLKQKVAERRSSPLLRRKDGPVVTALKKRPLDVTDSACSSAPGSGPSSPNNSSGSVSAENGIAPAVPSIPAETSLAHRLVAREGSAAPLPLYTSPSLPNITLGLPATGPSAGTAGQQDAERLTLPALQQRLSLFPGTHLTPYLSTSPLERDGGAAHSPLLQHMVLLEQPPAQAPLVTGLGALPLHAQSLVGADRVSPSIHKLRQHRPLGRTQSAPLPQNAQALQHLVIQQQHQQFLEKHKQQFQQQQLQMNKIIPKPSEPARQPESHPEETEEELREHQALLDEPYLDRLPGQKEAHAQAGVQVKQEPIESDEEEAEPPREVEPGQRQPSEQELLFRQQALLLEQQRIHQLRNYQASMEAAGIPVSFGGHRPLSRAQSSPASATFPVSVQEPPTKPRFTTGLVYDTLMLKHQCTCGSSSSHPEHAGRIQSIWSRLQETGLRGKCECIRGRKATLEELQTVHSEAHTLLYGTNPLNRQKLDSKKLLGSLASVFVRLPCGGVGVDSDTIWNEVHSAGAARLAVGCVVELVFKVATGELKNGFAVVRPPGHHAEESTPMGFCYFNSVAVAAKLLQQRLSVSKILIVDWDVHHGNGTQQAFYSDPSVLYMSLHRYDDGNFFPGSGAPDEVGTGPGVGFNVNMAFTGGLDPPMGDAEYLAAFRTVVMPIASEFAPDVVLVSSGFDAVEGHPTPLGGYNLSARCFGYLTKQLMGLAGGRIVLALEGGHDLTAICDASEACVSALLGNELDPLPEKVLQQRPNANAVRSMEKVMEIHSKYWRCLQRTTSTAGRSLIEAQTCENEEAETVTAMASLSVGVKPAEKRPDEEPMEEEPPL

As usually defined, the IC50 is the concentration that inhibits the measured activity by half. A higher IC50 goes with weaker potency in that assay. In the case of `O=C(NO)c1cccc(-c2cn(CCc3ccsc3)nn2)c1`, the IC50 is more than 100 µM in [1]; more than 100 µM in data set [2]; 0.1 µM in data set [3]; 44 µM in data set [5]; 1.1 µM in data set [6]; more than 100 µM in data set [7]. Further, the inhibition result in [4] was “inactive”.

Usually GI50 stands for the concentration giving 50% growth inhibition. For `O=C(NO)c1cccc(-c2cn(CCc3ccccc3)nn2)c1`, the concentration for 50% growth inhibition (GI50) amounted to 79 µM in data set [8]; 30 µM in data set [9]; 11 µM in data set [10]; 19 µM in data set [11]; 39 µM in data set [13]; 27 µM in data set [15]. Further, the IC50 is more than 100 µM in data set [1]; 76 µM in [2]; 0.18 µM in [3]; 23 µM in data set [5]; 3.2 µM in data set [6]; more than 100 µM in [7]. The GI50 at 72 h in [12] and in [14] was more than 100 µM each time. Further, the inhibition entry in [4] was “inactive”.

As to `O=C(NO)c1cccc(-c2cn(Cc3ccccc3)nn2)c1`, the IC50 in [1] turned out to be 41 µM; in data set [2], 65 µM; in [3], 0.35 µM; in [5] it was 37 µM; in data set [6], 7.9 µM; in data set [7], 30 µM. For the same compound, in data set [4], the inhibition entry is “inactive”.

In the case of `COc1ccc(Cn2ccc3ccc(C(=O)NO)cc32)cc1`, the GI50 was more than 100 µM in data set [8]; 25 µM in [9]; 11 µM in data set [10]; 15 µM in data set [11]; 14 µM in data set [13]; 3.9 µM in data set [15]. Moreover, the GI50 at 72 h in [12] was 97 µM; in data set [14] it was more than 100 µM.

Turning to `O=C(NO)c1cccc(-c2cn(CSc3ccccc3)nn2)c1`, the GI50 in [8] was 23 µM; in [9], 15 µM; in data set [10] it was 7.6 µM; in [11] it was 11 µM; in [13] it was 12 µM; in data set [15], 6.4 µM. For the same compound, the GI50 at 72 h in data set [12] and in data set [14] was more than 100 µM throughout. In data set [4], the inhibition result is “inactive”.
